Data: paper PMC10433104 (Journal of medicinal chemistry, 2023)

biological target: PDE4D7-S129D (PDE4D*) (Homo sapiens, UniProt Q08499, S190D); test: PDE4 enzyme inhibition assay; assay type: biochemical; settings: ratio of IC50 for PDE4B* over that for PDE4D*
Procedure, shortened: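 Mutationally activated dimeric enzymes were used: PDE4D7-S129D (PDE4D*) and PDE4B1-S133D (PDE4B*). PDE4B served as the comparator for the PDE4 subtypes. Activity was read with a real-time coupled enzyme assay rather than a fluorescein-labelled cAMP substrate. An IC50 was obtained against each enzyme, and selectivity was taken as PDE4B* IC50 divided by PDE4D* IC50 (B/D ratio).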

Chain of PDE4D7-S129D (PDE4D*) (Q08499 1-748 isoform Q08499-11 S129D, species assumed): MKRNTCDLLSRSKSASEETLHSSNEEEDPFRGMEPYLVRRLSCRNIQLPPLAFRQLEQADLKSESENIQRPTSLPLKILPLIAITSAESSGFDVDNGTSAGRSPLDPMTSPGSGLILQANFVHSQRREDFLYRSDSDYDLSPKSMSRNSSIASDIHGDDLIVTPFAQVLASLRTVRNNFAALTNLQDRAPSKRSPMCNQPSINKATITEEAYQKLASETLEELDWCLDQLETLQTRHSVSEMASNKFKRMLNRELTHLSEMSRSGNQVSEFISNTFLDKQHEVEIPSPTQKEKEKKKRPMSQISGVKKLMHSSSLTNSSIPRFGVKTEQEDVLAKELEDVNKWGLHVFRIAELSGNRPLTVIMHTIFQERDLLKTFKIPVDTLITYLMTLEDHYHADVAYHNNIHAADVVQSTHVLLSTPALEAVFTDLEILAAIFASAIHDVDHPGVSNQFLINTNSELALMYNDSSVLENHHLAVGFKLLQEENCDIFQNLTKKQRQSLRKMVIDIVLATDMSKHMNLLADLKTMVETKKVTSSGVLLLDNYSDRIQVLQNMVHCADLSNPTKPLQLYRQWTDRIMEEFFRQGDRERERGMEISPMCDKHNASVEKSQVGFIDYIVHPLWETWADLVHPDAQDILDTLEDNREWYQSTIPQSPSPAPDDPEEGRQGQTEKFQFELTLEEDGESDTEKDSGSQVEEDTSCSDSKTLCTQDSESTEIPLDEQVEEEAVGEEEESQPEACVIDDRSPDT

Question: For `COc1cccc(-c2nc(COc3cn[nH]c3)ccc2OC(F)F)c1` [Compound 40, 6-(((1H-Pyrazol-4-yl)oxy)methyl)-3-(difluoromethoxy)-2-(3methoxyphenyl)pyridine], which “Selectivity B/D” value is on record?
Answer: Its value is >27.

Question: With `FC(F)Oc1cccc(-c2nc(Cn3ccnc3)ccc2OCc2ccccc2)c1` [Compound 59, 6-((1H-Imidazol-1-yl)methyl)-3-(benzyloxy)-2-(3(difluoromethoxy)phenyl)pyridine] as the compound, how does the “Selectivity B/D” value read?
Answer: Its value is >57.

Question: How did the “Selectivity B/D” value turn out when `COc1ccc(Cn2cncn2)nc1-c1cccc(OC(F)F)c1` [Compound 32, 6-((1H-1,2,4-Triazol-1-yl)methyl)-2-(3-(difluoromethoxy)phenyl)3-methoxypyridine] was run?
Answer: The value was >649.

Question: With `COc1cccc(-c2nc(Cn3cncn3)ccc2OC(F)F)c1` [Compound 45, 6-((1H-1,2,4-Triazol-1-yl)methyl)-3-(difluoromethoxy)-2-(3methoxyphenyl)pyridine] as the compound, how does the “Selectivity B/D” value read?
Answer: Its value is >238.

Question: With `COc1cccc(-c2nc(Cn3ncnn3)ccc2OC(F)F)c1` [Compound 47, 6-((2H-Tetrazol-2-yl)methyl)-3-(difluoromethoxy)-2-(3methoxyphenyl)pyridine] as the compound, how does the “Selectivity B/D” value read?
Answer: The value was >575.

Question: How did the “Selectivity B/D” value turn out when `COc1ccc(Cc2ccc(CCO)cc2)nc1-c1cccc(OC(F)F)c1` [Compound 53, 2-(4-((6-(3-(Difluoromethoxy)phenyl)-5-methoxypyridin-2-yl)methyl)phenyl)ethan-1-ol] was run?
Answer: Its value is >2519.

Question: For `COc1ccc(Cn2cccn2)nc1-c1cccc(F)c1` [Compound 24, 6-((1H-Pyrazol-1-yl)methyl)-2-(3-fluorophenyl)-3-methoxypyridine], which “Selectivity B/D” value is on record?
Answer: Its value is >2.

Question: `COc1cccc(-c2nc(Cn3cnc(C(F)(F)F)n3)ccc2OC(F)F)c1` [Compound 44, 3-(Difluoromethoxy)-2-(3-methoxyphenyl)-6-((3-(trifluoromethyl)-1H-1,2,4-triazol-1-yl)methyl)pyridine] was tested. Which “Selectivity B/D” value did it give?
Answer: The value was >13.

Question: With `Fc1ccc(Cc2cn[nH]c2)nc1-c1cccc(Cl)c1` [Compound 10, 6-((1H-Pyrazol-4-yl)methyl)-2-(3-chlorophenyl)-3-fluoropyridine] as the compound, how does the “Selectivity B/D” value read?
Answer: Its value is >13.

Question: Which “Selectivity B/D” value does the source give for `COc1ccc(Cn2ncnn2)nc1-c1cccc(OC(F)F)c1` [Compound 34, 6-((2H-Tetrazol-2-yl)methyl)-2-(3-(difluoromethoxy)phenyl)-3methoxypyridine] here?
Answer: Its value is >472.

Question: How did the “Selectivity B/D” value turn out when `FC(F)Oc1cccc(-c2nc(Cc3cn[nH]c3)ccc2OCc2ccccc2)c1` [Compound 57] was run?
Answer: The value was >61.

Question: `COc1ccc(Oc2cn[nH]c2)nc1-c1cccc(OC(F)F)c1` [Compound 18, 6-((1H-Pyrazol-4-yl)oxy)-2-(3-(difluoromethoxy)phenyl)-3-methoxypyridine] was tested. Which “Selectivity B/D” value did it give?
Answer: The value was >6.

Question: With `FC(F)Oc1cccc(-c2nc(Cc3ccncc3)ccc2OCc2ccccc2)c1` [Compound 58, 3-(Benzyloxy)-2-(3-(difluoromethoxy)phenyl)-6-(pyridin-4ylmethyl)pyridine] as the compound, how does the “Selectivity B/D” value read?
Answer: Its value is >13.

Question: How did the “Selectivity B/D” value turn out when `COc1ccc(Cn2cnc(C(F)(F)F)n2)nc1-c1cccc(OC(F)F)c1` [Compound 31, 2-(3-(Difluoromethoxy)phenyl)-3-methoxy-6-((3-(trifluoromethyl)-1H-1,2,4-triazol-1-yl)methyl)pyridine] was run?
Answer: The value was >13.

Question: Which “Selectivity B/D” value does the source give for `COc1cccc(-c2nc(Nc3cn[nH]c3)ccc2OC(F)F)c1` [Compound 20, 5-(Difluoromethoxy)-6-(3-methoxyphenyl)-N-(1H-pyrazol-4-yl)pyridin-2-amine] here?
Answer: Its value is >15.

Question: With `COc1ccc(Nc2cn[nH]c2)nc1-c1cccc(C(F)(F)F)c1` [Compound 13, 5-Methoxy-N-(1H-pyrazol-4-yl)-6-(3-(trifluoromethyl)phenyl)pyridin-2-amine] as the compound, how does the “Selectivity B/D” value read?
Answer: Its value is >2.

Question: `COc1ccc(Cc2ccc(CCCO)cc2)nc1-c1cccc(OC(F)F)c1` [Compound 54, 3-(4-((6-(3-(Difluoromethoxy)phenyl)-5-methoxypyridin-2-yl)methyl)phenyl)propan-1-ol] was tested. Which “Selectivity B/D” value did it give?
Answer: Its value is >621.

Question: With `COc1cccc(-c2nc(Cc3ccc(CCCO)cc3)ccc2OC(F)F)c1` [Compound 56, 3-(4-((5-(Difluoromethoxy)-6-(3-methoxyphenyl)pyridin-2-yl)methyl)phenyl)propan-1-ol] as the compound, how does the “Selectivity B/D” value read?
Answer: The value was >420.
